Assay results taken from ChEMBL document CHEMBL3352689 (J Med Chem, 2014).
pIC50: −log10 of the molar value. Values belong to the molecule of their own block, whether it stands above or below them.

Key:
[1] = biological target: Collagenase 3 (Homo sapiens, UniProt P45452); test: Inhibition of human recombinant MMP13 using Cy3-PLGLK(Cy5Q)AR-NH2 as substrate after 40 mins by spectrofluorimetry
[2] = test system: Liver microsome; test: Metabolic stability in rat liver microsomes; type: ADME
Summary of the method: (§1)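 The free acid was incubated with hepatic microsomes of each species. Stability is reported as clearance in μL/min/mg microsomal protein.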

[3] = test system: Rattus norvegicus; test: Intrinsic clearance in iv dosed rat; type: ADME, organism-based; conditions: in vivo
[4] = test system: Macaca fascicularis; test: Volume of distribution at steady state in monkey at 1 mg/kg, iv; conditions: cynomolgus monkey, in vivo, read-out: Vdss
[5] = test system: Macaca fascicularis; test: Total clearance in monkey at 1 mg/kg, iv; conditions: cynomolgus monkey, in vivo
[6] = test system: Macaca fascicularis; test: Oral bioavailability in monkey at 1 mg/kg; conditions: cynomolgus monkey, in vivo
[7] = Total clearance in rabbit at 0.1 mg/kg, iv; conditions: in vivo
[8] = test system: Macaca fascicularis; test: AUC in monkey at 1 mg/kg, po; conditions: cynomolgus monkey, plasma
[9] = Tmax in dog at 10 mg/kg, po; type: ADME, organism-based, Canis lupus familiaris; parameters: dose 10 mg/kg, route oral; conditions: in vivo
Summary of the method: (§2)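 Three male animals per species. The sodium salt was given as a single oral dose in 0.5% methyl cellulose. Plasma Tmax, Cmax, AUC and oral bioavailability were derived.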

[10] = AUC in rat at 10 mg/kg, po; type: ADME, organism-based; parameters: dose 10 mg/kg, route oral; conditions: plasma; summary of the method: as §2
[11] = Cmax in rat at 10 mg/kg, po; type: ADME, organism-based; parameters: dose 10 mg/kg, route oral; conditions: in vivo; summary of the method: as §2
[12] = Volume of distribution at steady state in guinea pig at 1 mg/kg, iv; type: ADME, organism-based, Cavia porcellus; parameters: dose 1 mg/kg, route intravenous; conditions: in vivo, read-out: Vdss
Summary of the method: (§3)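 Three male animals per species. Dosing was intravenous, with the compound in DMA/PEG400 or DMSO. Steady-state volume of distribution and total body clearance were derived from plasma levels.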

[13] = test system: Macaca fascicularis; test: Tmax in monkey at 1 mg/kg, po; conditions: cynomolgus monkey, in vivo
[14] = Oral bioavailability in guinea pig at 3 mg/kg; type: ADME, organism-based, Cavia porcellus; conditions: in vivo; summary of the method: as §2
[15] = AUC in dog at 10 mg/kg, po; type: ADME, organism-based, Canis lupus familiaris; parameters: dose 10 mg/kg, route oral; conditions: plasma; summary of the method: as §2
[16] = Total clearance in guinea pig at 1 mg/kg, iv; type: ADME, organism-based, Cavia porcellus; parameters: dose 1 mg/kg, route intravenous; conditions: in vivo; summary of the method: as §3
[17] = Total clearance in rat at 1 mg/kg, iv; type: ADME, organism-based; parameters: dose 1 mg/kg, route intravenous; conditions: in vivo; summary of the method: as §3
[18] = Oral bioavailability in rabbit at 10 mg/kg; type: ADME, organism-based, Oryctolagus cuniculus; conditions: in vivo; summary of the method: as §2
[19] = test system: Rattus norvegicus; test: Toxicity in rat at 200 mg/kg/day; type: organism-based; conditions: in vivo
[20] = test system: Rattus norvegicus; test: Oral bioavailability in rat assessed as 4-[2-({6-Fluoro-2-[({[3-(methyloxy)phenyl]methyl}amino)-carbonyl]-4-oxo-3,4-dihydroquinazolin-5-yl}oxy)ethyl]-benzoic acid at 3 mg/kg; type: ADME, organism-based; conditions: in vivo
Summary of the method: (§4)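 The free-acid form was dosed orally in 0.5% methyl cellulose at 3 mg/kg to three male animals. Oral bioavailability was calculated.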

[21] = Metabolic stability in rabbit liver microsomes; type: ADME, Oryctolagus cuniculus; summary of the method: as §1
[22] = test system: Oryctolagus cuniculus; test: Oral bioavailability in rabbit assessed as 4-[2-({6-Fluoro-2-[({[3-(methyloxy)phenyl]methyl}amino)-carbonyl]-4-oxo-3,4-dihydroquinazolin-5-yl}oxy)ethyl]-benzoic acid at 1 mg/kg; type: ADME, organism-based; conditions: in vivo
Summary of the method: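 Rabbits, three males, received the free-acid form orally in 0.5% methyl cellulose at 1 mg/kg. Oral bioavailability was calculated.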

[23] = Volume of distribution at steady state in dog at 1 mg/kg, iv; type: ADME, organism-based, Canis lupus familiaris; parameters: dose 1 mg/kg, route intravenous; conditions: in vivo, read-out: Vdss; summary of the method: as §3
[24] = AUC in guinea pig at 3 mg/kg, po; type: ADME, organism-based, Cavia porcellus; parameters: dose 3 mg/kg, route oral; conditions: plasma; summary of the method: as §2
[25] = Total clearance in dog at 1 mg/kg, iv; type: ADME, organism-based, Canis lupus familiaris; parameters: dose 1 mg/kg, route intravenous; conditions: in vivo; summary of the method: as §3
[26] = test system: Cavia porcellus; test: Oral bioavailability in guinea pig assessed as 4-[2-({6-Fluoro-2-[({[3-(methyloxy)phenyl]methyl}amino)-carbonyl]-4-oxo-3,4-dihydroquinazolin-5-yl}oxy)ethyl]-benzoic acid at 3 mg/kg; type: ADME, organism-based; conditions: in vivo; summary of the method: as §4
[27] = Tmax in rabbit at 10 mg/kg, po; type: ADME, organism-based, Oryctolagus cuniculus; parameters: dose 10 mg/kg, route oral; conditions: in vivo; summary of the method: as §2
[28] = test system: Macaca fascicularis; test: Cmax in monkey at 1 mg/kg, po; conditions: cynomolgus monkey, in vivo
[29] = test system: Liver; test: Metabolic stability in guinea pig liver microsomes; type: ADME, Cavia porcellus; summary of the method: as §1
[30] = Volume of distribution at steady state in rat at 1 mg/kg, iv; type: ADME, organism-based; parameters: dose 1 mg/kg, route intravenous; conditions: in vivo, read-out: Vdss; summary of the method: as §3
[31] = Cmax in guinea pig at 3 mg/kg, po; type: ADME, organism-based, Cavia porcellus; parameters: dose 3 mg/kg, route oral; conditions: in vivo; summary of the method: as §2
[32] = test system: Canis familiaris; test: Oral bioavailability in dog assessed as 4-[2-({6-Fluoro-2-[({[3-(methyloxy)phenyl]methyl}amino)-carbonyl]-4-oxo-3,4-dihydroquinazolin-5-yl}oxy)ethyl]-benzoic acid at 3 mg/kg; type: ADME, organism-based, Canis lupus familiaris; conditions: in vivo; summary of the method: as §4
[33] = test system: Macaca fascicularis; test: Oral bioavailability in monkey assessed as 4-[2-({6-Fluoro-2-[({[3-(methyloxy)phenyl]methyl}amino)-carbonyl]-4-oxo-3,4-dihydroquinazolin-5-yl}oxy)ethyl]-benzoic acid at 3 mg/kg; conditions: cynomolgus monkey, in vivo
[34] = Cmax in rabbit at 10 mg/kg, po; type: ADME, organism-based, Oryctolagus cuniculus; parameters: dose 10 mg/kg, route oral; conditions: in vivo; summary of the method: as §2
[35] = Metabolic stability in cynomolgus monkey liver microsomes
[36] = Volume of distribution at steady state in rabbit at 0.1 mg/kg, iv; conditions: in vivo, read-out: Vdss
[37] = AUC in rabbit at 10 mg/kg, po; type: ADME, organism-based, Oryctolagus cuniculus; parameters: dose 10 mg/kg, route oral; conditions: plasma; summary of the method: as §2
[38] = Tmax in rat at 10 mg/kg, po; type: ADME, organism-based; parameters: dose 10 mg/kg, route oral; conditions: in vivo; summary of the method: as §2
[39] = Tmax in guinea pig at 3 mg/kg, po; type: ADME, organism-based, Cavia porcellus; parameters: dose 3 mg/kg, route oral; conditions: in vivo; summary of the method: as §2
[40] = Oral bioavailability in rat at 10 mg/kg; type: ADME, organism-based; conditions: in vivo; summary of the method: as §2
[41] = test system: Liver microsome; test: Metabolic stability in human liver microsomes; type: ADME; summary of the method: as §1
[42] = Oral bioavailability in dog at 10 mg/kg; type: ADME, organism-based, Canis lupus familiaris; conditions: in vivo; summary of the method: as §2
[43] = Cmax in dog at 10 mg/kg, po; type: ADME, organism-based, Canis lupus familiaris; parameters: dose 10 mg/kg, route oral; conditions: in vivo; summary of the method: as §2

Compound: COc1cccc(CNC(=O)c2nc3ccc(F)cc3c(=O)[nH]2)c1
pIC50 [1]: 7.96

Compound: COc1cccc(CNC(=O)c2nc3ccc(C(F)(F)F)cc3c(=O)[nH]2)c1
pIC50 [1]: 7.01

Compound: COc1cccc(CNC(=O)c2nc3ccc(OC)cc3c(=O)[nH]2)c1
pIC50 [1]: 8.40

Compound: CCOc1ccc2nc(C(=O)NCc3cccc(OC)c3)[nH]c(=O)c2c1
pIC50 [1]: 8.62

Compound: COc1cccc(CNC(=O)c2nc3ccc(OC(F)(F)F)cc3c(=O)[nH]2)c1
pIC50 [1]: 7.57

Compound: COc1cccc(CNC(=O)c2nc3ccc(OCc4ccccc4)cc3c(=O)[nH]2)c1
pIC50 [1]: 6.96

Compound: COc1cccc(CNC(=O)c2nc3ccc(S(C)(=O)=O)cc3c(=O)[nH]2)c1
pIC50 [1]: 7.64

Compound: COc1cccc(CNC(=O)c2nc3ccc(-c4ccccc4)cc3c(=O)[nH]2)c1
pIC50 [1]: 8.01

Compound: COc1cccc(CNC(=O)c2nc3ccc(C#N)cc3c(=O)[nH]2)c1
pIC50 [1]: 8.20

Compound: COc1cccc(CNC(=O)c2nc3cc(OC)ccc3c(=O)[nH]2)c1
pIC50 [1]: 5.66

Compound: COc1cccc(CNC(=O)c2nc3c(OC)cccc3c(=O)[nH]2)c1
pIC50 [1]: < 5.00

Compound: COc1cccc(CNC(=O)c2nc3cccc(F)c3c(=O)[nH]2)c1
pIC50 [1]: 8.30

Compound: COc1cccc(CNC(=O)c2nc3cccc(OC)c3c(=O)[nH]2)c1
pIC50 [1]: 7.60

Compound: COc1cccc(CNC(=O)c2nc3cccc(C#N)c3c(=O)[nH]2)c1
pIC50 [1]: 8.07

Compound: COc1cccc(CNC(=O)c2nc3cccc(NCCc4ccccc4)c3c(=O)[nH]2)c1
pIC50 [1]: 8.37

Compound: COc1cccc(CNC(=O)c2nc3cccc(SCCc4ccccc4)c3c(=O)[nH]2)c1
pIC50 [1]: 8.01

Compound: COc1cccc(CNC(=O)c2nc3cccc(CCCc4ccccc4)c3c(=O)[nH]2)c1
pIC50 [1]: 8.54

Compound: COc1cccc(CNC(=O)c2nc3cccc(CN(C)Cc4ccccc4)c3c(=O)[nH]2)c1
pIC50 [1]: 7.80

Compound: COc1cccc(CNC(=O)c2nc3cccc(OCCN4CCCCC4)c3c(=O)[nH]2)c1
pIC50 [1]: 7.47

Compound: COc1cccc(CNC(=O)c2nc3ccc(F)c(OCCc4ccc(C(=O)[O-])cc4)c3c(=O)[nH]2)c1.[Na+]
Vd [4]: 7.03 L/kg | clearance [5]: 20.9 mL/min/kg | bioavailability [6]: 45% | clearance [7]: 3.7 mL/min/kg | AUC [8]: 456 ng·h/mL | Tmax [9]: 1.7 h | AUC [10]: 1600 ng·h/mL | Cmax [11]: 439 ng/mL | Vd [12]: 5.39 L/kg | Tmax [13]: 2.8 h | bioavailability [14]: 74% | AUC [15]: 31800 ng·h/mL | clearance [16]: 26.9 mL/min/kg | clearance [17]: 34.6 mL/min/kg | bioavailability [18]: 35% | Activity [19]: Non-toxic | F [20]: 4.9% | Stability [21]: 3 µL/min/mg | F [22]: 11% | Vd [23]: 0.731 L/kg | AUC [24]: 1410 ng·h/mL | clearance [25]: 3.08 mL/min/kg | F [26]: 6.3% | Tmax [27]: 1.8 h | Cmax [28]: 45 ng/mL | Stability [29]: 1 µL/min/mg | Vd [30]: 0.995 L/kg | Cmax [31]: 439 ng/mL | F [32]: 3% | F [33]: 1.5% | Cmax [34]: 2290 ng/mL | Stability [35]: 2 µL/min/mg | Vd [36]: 1.14 L/kg | AUC [37]: 15700 ng·h/mL | Tmax [38]: 0.25 h | Tmax [39]: 0.5 h | bioavailability [40]: 23% | Stability [41]: 3 µL/min/mg | bioavailability [42]: 58% | Cmax [43]: 3870 ng/mL

Now from value to molecule:

pIC50 [1]: 8.74
Compound: COc1cccc(CNC(=O)c2nc3ccc(SC)cc3c(=O)[nH]2)c1

pIC50 [1]: 8.66
Compound: COc1cccc(CNC(=O)c2nc3cccc(-c4ccccc4)c3c(=O)[nH]2)c1

pIC50 [1]: 9.28
Compound: COc1cccc(CNC(=O)c2nc3cccc(Oc4ccccc4)c3c(=O)[nH]2)c1

pIC50 [1]: 9.51
Compound: COc1cccc(CNC(=O)c2nc3cccc(OCc4ccccc4)c3c(=O)[nH]2)c1

Microsomal clearance [2]: 170 µL/min/mg | CL [3]: 28.3 mL/min/kg | pIC50 [1]: 9.16
Compound: COc1cccc(CNC(=O)c2nc3cccc(OCCc4ccccc4)c3c(=O)[nH]2)c1

pIC50 [1]: 9.28
Compound: COc1cccc(CNC(=O)c2nc3cccc(OCCCc4ccccc4)c3c(=O)[nH]2)c1

pIC50 [1]: 8.80
Compound: COc1cccc(CNC(=O)c2nc3cccc(OCCOCc4ccccc4)c3c(=O)[nH]2)c1

pIC50 [1]: 8.77
Compound: COc1cccc(CNC(=O)c2nc3cccc(COCc4ccccc4)c3c(=O)[nH]2)c1

pIC50 [1]: 9.80
Compound: COc1cccc(CNC(=O)c2nc3cccc(CC(=O)Nc4ccccc4)c3c(=O)[nH]2)c1

pIC50 [1]: 9.00
Compound: COc1cccc(CNC(=O)c2nc3cccc(OCCC4CCCCC4)c3c(=O)[nH]2)c1

Microsomal clearance [2]: 150 µL/min/mg | CL [3]: 17 mL/min/kg | pIC50 [1]: 10.40
Compound: COc1cccc(CNC(=O)c2nc3ccc(F)c(OCCc4ccccc4)c3c(=O)[nH]2)c1

Microsomal clearance [2]: 180 µL/min/mg | CL [3]: 28.3 mL/min/kg | pIC50 [1]: 9.82
Compound: COc1cccc(CNC(=O)c2nc3ccc(F)c(OCCc4ccc(F)cc4)c3c(=O)[nH]2)c1

Microsomal clearance [2]: 140 µL/min/mg | CL [3]: 233 mL/min/kg | pIC50 [1]: 10.52
Compound: COc1cccc(CNC(=O)c2nc3ccc(F)c(OCCc4ccc(N)cc4)c3c(=O)[nH]2)c1
